Compounds with a hit are over-represented: about 29% of the library has one in this group of screens.
Ecoli tolC: growth inhibitors of E. coli tolC mutant, primary screen, strain BW25113 ΔtolC::kan, 384-well; OD615; growth inhibition, % at 10 µM (by protocol); 65,000 compounds, 2.2% hits; AID 573, 2007;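 active = growth inhibition at or above a cutoff equal to the mean over every tested compound plus 3 SD, cut at about 60% in these data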;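 also: growth measured after 20 h incubation at 37 °C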
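Signal: optical density read at 615 nm; Assay system: E. coli ΔtolC::kan strain BW25113; Times: 20 h incubation with compound, 37 °C; Dosing: 10 µM final, single dose.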
CYP2C9 activ: human CYP2C9 activators, primary screen, biochemical, luminescence; Cytochrome P450 2C9 (Homo sapiens), P11712; recombinant CYP2C9, luciferin-H conversion; hits give high values; factor 1 = untreated enzyme, 0 = blocked; activation factor at 5 µM; 96,000 compounds, 1.4% hits;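 active = activation factor of 2 or more for CYP2C9 at a 5 µM dose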;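 also: 0 = sulfaphenazole-blocked wells and 1 = vehicle-only wells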
Target sequence (P11712 whole entry, looked up): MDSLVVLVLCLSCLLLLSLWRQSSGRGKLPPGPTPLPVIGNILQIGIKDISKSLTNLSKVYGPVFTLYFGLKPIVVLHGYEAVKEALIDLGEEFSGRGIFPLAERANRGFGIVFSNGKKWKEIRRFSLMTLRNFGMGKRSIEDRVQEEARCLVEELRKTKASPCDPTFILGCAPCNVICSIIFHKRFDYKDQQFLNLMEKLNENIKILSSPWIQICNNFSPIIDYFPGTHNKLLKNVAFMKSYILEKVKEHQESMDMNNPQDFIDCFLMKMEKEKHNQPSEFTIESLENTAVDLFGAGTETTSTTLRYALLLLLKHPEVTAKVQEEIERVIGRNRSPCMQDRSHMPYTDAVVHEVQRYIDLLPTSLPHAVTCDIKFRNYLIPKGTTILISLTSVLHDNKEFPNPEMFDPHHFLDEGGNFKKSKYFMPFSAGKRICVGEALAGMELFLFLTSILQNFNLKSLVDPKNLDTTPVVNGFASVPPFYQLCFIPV
CYP2C9 inhib: blockers of cytochrome P450 2C9 activity – biochemical, luminescence, ADME assay, primary screen; P11712; CYP2C9 Supersomes, luciferin-H conversion; inhibition, % at 5 µM; 96,000 compounds, 20% hits; AID 777, 2007;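 active = blocking of liver enzyme CYP2C9 beyond about 50% at 5 µM, limit read from the data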
CYP2C19 activ: human CYP2C19 activators, primary screen, biochemical, luminescence; Cytochrome P450 2C19 (Homo sapiens), P33261; recombinant CYP2C19, luciferin-H EGE luminescence; hits give high values; 0 = fully inhibited enzyme, 1 = untreated enzyme; activation factor at 5 µM; 96,000 tested, under 10 active;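 active = activation factor of at least 2 at 5 µM in the primary screen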;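 also: 0 = wells with 2.5 mM tranylcypromine and 1 = vehicle-only wells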
E coli WT exp: growth inhibitors of wild-type E. coli, primary screen, strain BW25113, expanded library, OD600; OD600 absorbance; growth inhibition, % at 100 µM; 98,000 compounds, 0.15% hits; AID 710, 2007;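 active = growth inhibition above about 50% at one test dose, limit read from the data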;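 also: growth measured after 20 h incubation at 37 °C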
CYP2C19 inhib: blockers of cytochrome P450 2C19 activity – biochemical, luminescence, ADME assay, primary screen; P33261; 96,000 compounds, 21% hits; inhibition, % at 5 µM; AID 778, 2007; CYP2C19 Supersomes, luciferin-H EGE luminescence, 30 min;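 active = CYP2C19 inhibition above a set limit at 5 µM in the primary screen, cut at about 50% in these data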;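 also: plate controls were negative control wells for no effect and 2.5 mM tranylcypromine positive control for full effect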
* marks the source's active call; other numbers are inactive results.

Screening CC(C)=C(NC(=O)c1ccccc1)C(=O)N1CCOCC1 returned Ecoli tolC -20, CYP2C9 activ 1, CYP2C9 inhib 4, CYP2C19 activ 1, E coli WT exp 9 and CYP2C19 inhib 2.
For O=C(CCl)N(c1ccc(Cl)cc1)c1c[nH]c2ccccc12 the results were CYP2C9 activ 0.2, CYP2C9 inhib 82*, CYP2C19 activ 0.1, E coli WT exp 20 and CYP2C19 inhib 90*.
For COc1ccc(CC(=O)c2c(O)cc(O)cc2O)cc1OC the results were CYP2C9 activ 0.1, CYP2C9 inhib 88*, CYP2C19 activ 0.2, E coli WT exp 6 and CYP2C19 inhib 77*.
Cc1cccc(C)c1Nc1nnc(SCc2cc([N+](=O)[O-])cc3c2OCOC3)s1 was read as CYP2C9 activ 0.5, CYP2C9 inhib 51*, CYP2C19 activ 1.1, E coli WT exp -10 and CYP2C19 inhib -5.
Screening CCOC(=O)C1=C(Nc2ccc(Br)cc2)CC(C)(O)C(C(=O)OCC)C1c1ccccc1 (stereo unspecified) returned CYP2C9 activ 1.1, CYP2C9 inhib -11, CYP2C19 activ 1.1, E coli WT exp -6 and CYP2C19 inhib -10.
For Nc1c(NC2CCCCC2)c2ccccc2oc1=O the results were Ecoli tolC 28, CYP2C9 activ 0.8, CYP2C9 inhib 17, CYP2C19 activ 0.7, E coli WT exp 9 and CYP2C19 inhib 35.
Screening O=C(CSc1nnnn1-c1ccc(F)cc1)Nc1nc2ccccc2s1 returned CYP2C9 activ 1, CYP2C9 inhib -1, CYP2C19 activ 1, E coli WT exp -7 and CYP2C19 inhib -1.
Cc1nc2ccccc2c(=O)n1/N=C/c1cccnc1 was read as Ecoli tolC -9, CYP2C9 activ 0.8, CYP2C9 inhib 23, CYP2C19 activ 0.8, E coli WT exp 2 and CYP2C19 inhib 23.
`CCN(CC)c1ccc(CNc2ccc(Br)cn2)cc1` gave Ecoli tolC 3, CYP2C9 activ 0.4, CYP2C9 inhib 63*, CYP2C19 activ 0.2, E coli WT exp -5 and CYP2C19 inhib 80*.
Screening COc1cc(OC)nc(NC2OC(=O)c3ccccc32)n1 (stereo unspecified) returned CYP2C9 activ 1.1, CYP2C9 inhib -12, CYP2C19 activ 1.1, E coli WT exp 12 and CYP2C19 inhib -14.
Screening Cc1ccc(OCCSc2cc(C)nc(N)n2)cc1 returned Ecoli tolC 15, CYP2C9 activ 0.8, CYP2C9 inhib 25, CYP2C19 activ 0.3, E coli WT exp 5 and CYP2C19 inhib 72*.
CCOc1nc(C)nc(NC(=O)NS(=O)(=O)c2ccccc2Cl)n1 was read as CYP2C9 activ 1.1, CYP2C9 inhib -6, CYP2C19 activ 1, E coli WT exp 9 and CYP2C19 inhib -3.
Screening Cc1ccc2cc3c(NC(=O)C(C)C)nn(C)c3nc2c1 returned Ecoli tolC -9, CYP2C9 activ 0.3, CYP2C9 inhib 70*, CYP2C19 activ 0.6, E coli WT exp -3 and CYP2C19 inhib 37.
`CCOC(=O)N1CCN(C(=O)c2cn(CC)c3cc(N4CCN(C)CC4)c(F)cc3c2=O)CC1` gave Ecoli tolC 16 and E coli WT exp 100*.
Screening COC(=O)C(Cc1cnc[nH]1)NC(=O)C1CCC(=O)N1 (stereo unspecified) returned Ecoli tolC -23, CYP2C9 activ 0.9, CYP2C9 inhib 14, CYP2C19 activ 1, E coli WT exp -6 and CYP2C19 inhib -1.
Screening Nn1c(SCC(=O)NC(=O)NCc2ccco2)nnc1-c1ccc(OC(F)F)cc1 returned CYP2C9 activ 0.7, CYP2C9 inhib 31, CYP2C19 activ 0.3, E coli WT exp 4 and CYP2C19 inhib 71*.
`CCn1c(C)[n+](CCOCC[n+]2c(C)n(CC)c3cc(Cl)c(Cl)cc32)c2cc(Cl)c(Cl)cc21` gave CYP2C9 activ 1.1, CYP2C9 inhib -8, CYP2C19 activ 1.1, E coli WT exp -15 and CYP2C19 inhib -12.
For CC(=O)Nc1ccccc1OCC(=O)c1ccc2c(c1)OCO2 the results were Ecoli tolC -9, CYP2C9 activ 0.8, CYP2C9 inhib 16, CYP2C19 activ 0.8, E coli WT exp 7 and CYP2C19 inhib 20.
Cn1c(N2CCN(C(=O)C34CC5CC(CC(C5)C3)C4)CC2)nc2ccccc21 was read as Ecoli tolC 13, CYP2C9 activ 0.9, CYP2C9 inhib 7, CYP2C19 activ 1 and CYP2C19 inhib -1.
`Cc1ccsc1/C=C1\CCc2ccccc2C1=O` gave CYP2C9 activ 0.1, CYP2C9 inhib 87*, CYP2C19 activ 0.1, E coli WT exp 7 and CYP2C19 inhib 93*.
`COc1ccc(OC)c(S(=O)(=O)NCc2ccccc2)c1` gave Ecoli tolC -1, CYP2C9 activ 1.2, CYP2C9 inhib -16, CYP2C19 activ 0, E coli WT exp 3 and CYP2C19 inhib 96*.
`O=C(OCc1ccccc1)c1cccc(-c2nnn(Cc3ccccc3)n2)c1` gave CYP2C9 activ 0.4, CYP2C9 inhib 63*, CYP2C19 activ 0.8, E coli WT exp -13 and CYP2C19 inhib 23.
Screening COc1ccccc1N1C(=O)CC(Sc2ncccc2C(=O)O)C1=O (stereo unspecified) returned Ecoli tolC 0 and E coli WT exp 4.
Cc1ccc(NC(=O)C2C3C=CC4(CN(Cc5cccnc5)C(=O)C24)O3)cc1F (stereo unspecified) was read as Ecoli tolC -3, CYP2C9 activ 1, CYP2C9 inhib 4, CYP2C19 activ 0.4, E coli WT exp 1 and CYP2C19 inhib 58*.
Oc1ccccc1N=Nc1nc(-c2ccccc2)c(-c2ccccc2)[nH]1 was read as CYP2C9 activ 0.5, CYP2C9 inhib 54*, CYP2C19 activ 0.8, E coli WT exp -10 and CYP2C19 inhib 24.
For O=C(NC1CCCC1)C(c1ccc(Cl)cc1)N1CCOCC1 (stereo unspecified) the results were Ecoli tolC -6, CYP2C9 activ 0.8, CYP2C9 inhib 24, CYP2C19 activ 0.8, E coli WT exp 10 and CYP2C19 inhib 16.
Screening COc1ccc(C2CCCN2C(=O)Nc2ccc(Cl)cc2)cc1OC (stereo unspecified) returned CYP2C9 activ 0.5, CYP2C9 inhib 49, CYP2C19 activ 0.3, E coli WT exp 2 and CYP2C19 inhib 73*.
Screening Cc1sc2nc(C)n(/N=C/c3ccccc3)c(=O)c2c1C returned CYP2C9 activ 1, CYP2C9 inhib -3, CYP2C19 activ 0.2, E coli WT exp 1 and CYP2C19 inhib 77*.

From PubChem
